Experiments:
[1] = Inhibition of mouse GAT2-mediated [3H]GABA uptake expressed in BHK cells
[2] = Inhibition of mouse GAT3-mediated [3H]GABA uptake expressed in BHK cells
[3] = molecular target: T1, Sodium- and chloride-dependent GABA transporter 2 (Mus musculus, UniProt P31649); assay: Inhibition of mouse GAT2-mediated [3H]GABA uptake expressed in human HEK cells
T1 sequence (P31649 whole entry): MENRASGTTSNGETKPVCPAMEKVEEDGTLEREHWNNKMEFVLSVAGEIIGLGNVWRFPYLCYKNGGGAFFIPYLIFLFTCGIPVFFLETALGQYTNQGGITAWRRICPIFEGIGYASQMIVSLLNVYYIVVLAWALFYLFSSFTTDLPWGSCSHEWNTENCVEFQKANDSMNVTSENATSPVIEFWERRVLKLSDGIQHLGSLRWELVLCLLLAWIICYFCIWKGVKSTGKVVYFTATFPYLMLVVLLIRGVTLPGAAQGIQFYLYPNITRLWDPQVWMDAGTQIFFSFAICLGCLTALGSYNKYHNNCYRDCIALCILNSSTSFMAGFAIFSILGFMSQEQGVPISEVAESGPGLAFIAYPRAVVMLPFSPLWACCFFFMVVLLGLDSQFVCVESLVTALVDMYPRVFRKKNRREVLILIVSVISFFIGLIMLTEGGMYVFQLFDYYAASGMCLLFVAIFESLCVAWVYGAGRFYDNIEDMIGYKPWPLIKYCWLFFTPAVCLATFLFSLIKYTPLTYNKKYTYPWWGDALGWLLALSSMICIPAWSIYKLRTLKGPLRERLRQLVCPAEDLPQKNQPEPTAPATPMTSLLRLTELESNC
How it was run: (§1)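 Specific [3H]GABA uptake was measured at the murine transporter subtype, and results are given as pIC50 ± SEM from three independent experiments, each run in triplicate.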

[4] = molecular target: T2, Sodium- and chloride-dependent GABA transporter 3 (Mus musculus, UniProt P31650); assay: Inhibition of mouse GAT3-mediated [3H]GABA uptake expressed in human HEK cells
T2 sequence (P31650 whole entry): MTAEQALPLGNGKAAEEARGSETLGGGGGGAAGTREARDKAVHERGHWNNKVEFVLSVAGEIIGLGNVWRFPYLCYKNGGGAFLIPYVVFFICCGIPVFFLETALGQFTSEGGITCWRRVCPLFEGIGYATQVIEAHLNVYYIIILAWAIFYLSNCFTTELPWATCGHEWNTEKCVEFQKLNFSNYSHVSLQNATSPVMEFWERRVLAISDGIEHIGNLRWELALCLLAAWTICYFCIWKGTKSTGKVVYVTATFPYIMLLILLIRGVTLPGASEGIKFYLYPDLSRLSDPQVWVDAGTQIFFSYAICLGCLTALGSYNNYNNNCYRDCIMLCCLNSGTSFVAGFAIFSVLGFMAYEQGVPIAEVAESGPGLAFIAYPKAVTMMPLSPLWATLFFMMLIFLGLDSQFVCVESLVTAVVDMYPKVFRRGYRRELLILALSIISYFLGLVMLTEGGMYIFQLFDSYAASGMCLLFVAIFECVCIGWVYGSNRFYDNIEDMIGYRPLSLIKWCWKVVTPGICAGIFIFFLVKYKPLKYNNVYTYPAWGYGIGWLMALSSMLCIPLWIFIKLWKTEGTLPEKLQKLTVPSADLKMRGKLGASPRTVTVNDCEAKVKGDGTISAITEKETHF
How it was run: as §1

| SMILES | IC50 [1] [µM] | IC50 [2] [µM] | IC50 [3] [µM] | IC50 [4] [µM] |
| --- | --- | --- | --- | --- |
| COc1ccccc1C1(O)CCN(CCCn2c3ccccc3c3ccccc32)CC1 | 1.41 | 40.7 | 8.13 | 11.7 |
| c1ccc(C(CCCNCc2nnnn2C2CCCCC2)c2ccccc2)cc1 | – | – | 21.9 | 17.4 |
| c1ccc(Cn2nnnc2CNCCCC(c2ccccc2)c2ccccc2)cc1 | – | – | 15.5 | 40.7 |
| C(CNCc1nnnn1C1CCCCC1)=C(c1ccccc1)c1ccccc1 | – | – | 24.5 | 18.2 |
| C(CNCc1nnnn1Cc1ccccc1)=C(c1ccccc1)c1ccccc1 | – | – | 24.5 | 34.7 |
| CC(C)(C)CC(C)(C)n1nnnc1CNC(c1ccccc1)c1ccccc1 | – | – | – | 60.3 |
| c1ccc(C(NCc2nnnn2C2CCCCC2)c2ccccc2)cc1 | – | – | – | 24.5 |
| c1ccc(Cn2nnnc2CNC(c2ccccc2)c2ccccc2)cc1 | – | – | – | 16.2 |
| c1ccc(Cn2nnnc2CNCC(c2ccccc2)c2ccccc2)cc1 | – | – | – | 44.7 |
| CC(C)(C)CC(C)(C)n1nnnc1CNCCC(c1ccccc1)c1ccccc1 | – | – | – | 8.13 |
| CC(C)(C)CC(C)(C)n1nnnc1CNCC=C(c1ccccc1)c1ccccc1 | – | – | 10.2 | 22.9 |
| C(CCNCc1nnnn1C1CCCCC1)=C(c1ccccc1)c1ccccc1 | – | – | – | 21.4 |
| CC(C)(C)CC(C)(C)n1nnnc1CNCCCC(c1ccccc1)c1ccccc1 | – | – | 16.6 | 12.9 |
| CC(C)(C)CC(C)(C)n1nnnc1CNCCC=C(c1ccccc1)c1ccccc1 | – | – | – | 12.3 |

From BindingDB's records for doi:10.1016/j.bmc.2011.08.039 (Ludwig-Maximilians-University Munich, 2011)
